The values below come from publication PMC7318068 (ACS Central Science, 2020).

Data set [1] deals with MDA-MB-468 cells. Description: Cell viability assay for combinatorial effect of AZ-82 and MK-FNE or MK-2206. The format is cell-based. The settings on record: 72 hours.
Another data set deals with Akt1, Akt2, Akt3. The settings on record: cited from earlier work.
The test system of data set [2] is T47D and T47D MK-2206-resistant cells. Description: Cell viability of T47D. The format is cell-based. The settings on record: 72 h.
Data set [3] concerns MDA-MB-468 cells. The experiment in a line: Drug effect persistence assay. The class given is cell-based. The settings on record: EC60 concentration 48 h, then 24 h recovery.
Data set [4] concerns Akt3(T305)-phosphorylation. The experiment in a line: Halo-Akt3 phospho-T305 levels by western blot and ELISA. The class given is cell-based. The settings on record: saturating doses. (In general: In western blotting, separated proteins are transferred to a membrane and probed.)
Another data set deals with Halo-Akt3(C119S) (Homo sapiens, UniProt Q9Y243, C119S). The format is cell-based. The settings on record: 5 μM, 48 h, then withdrawal. The essentials: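 HEK293T cells co-expressing the AktAR ratiometric-FRET reporter and Halo-Akt3(C119S) were exposed to test compound (5 μM) or DMSO for 24–48 h. They were then rinsed twice and recovered in drug-free media for 24 h. Akt kinase activity was imaged live by confocal ratiometric FRET with 458 nm argon-laser excitation at set times.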

The target in the next data set is Halo-Akt3(wt) (Homo sapiens, UniProt Q9Y243). The class given is cell-based. The settings on record: 5 μM.
The next data set deals with MDA-MB-468 xenografts. The experiment in a line: Drug efficacy test in MDA-MB-468 xenograft mouse model. The class given is in vivo, athymic nude mice. The settings on record: 200 mg/kg PO twice weekly. A digest of the protocol: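 Polyclonal MDA-MB-468 cells were injected into both flanks of female nude mice. From day 7, test compound (200 mg/kg) or vehicle DMSO was given by oral gavage twice weekly, 5 mice per group. Tumor volume was normalized to time zero and plotted against time. Growth rate was the linear-regression slope; groups were compared by two-tailed unpaired t-test.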

Sequence of Halo-Akt3(wt) (Q9Y243 whole entry): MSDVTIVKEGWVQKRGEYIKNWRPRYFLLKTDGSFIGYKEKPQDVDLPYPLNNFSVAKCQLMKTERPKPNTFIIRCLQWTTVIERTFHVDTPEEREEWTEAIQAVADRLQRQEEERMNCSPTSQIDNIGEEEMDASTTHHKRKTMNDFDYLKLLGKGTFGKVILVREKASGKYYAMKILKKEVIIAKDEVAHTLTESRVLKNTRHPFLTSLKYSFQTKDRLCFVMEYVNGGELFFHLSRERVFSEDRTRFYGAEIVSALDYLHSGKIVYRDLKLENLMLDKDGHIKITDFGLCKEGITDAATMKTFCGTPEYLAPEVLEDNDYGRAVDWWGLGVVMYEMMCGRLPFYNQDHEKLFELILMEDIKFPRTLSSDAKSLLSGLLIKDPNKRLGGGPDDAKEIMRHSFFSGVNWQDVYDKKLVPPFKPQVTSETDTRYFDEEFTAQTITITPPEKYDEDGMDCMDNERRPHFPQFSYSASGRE
Sequence of Halo-Akt3(C119S) (Q9Y243 whole entry C119S): as the sequence (Q9Y243 whole entry) above, with C119S counted along it

For the compound `CCCc1cc(C(=O)N[C@H](Cc2ccc(-c3cccc(OC(F)(F)F)c3)nc2)C(=O)N[C@@H]2CCNC2)sc1C` [AZ82], the “effect on proliferation inhibition by MK-FNE or MK-2206” value with MDA-MB-468 cells [1] is “selectively promoted resistance to MK-FNE, but not MK-2206”.

Turning to `NC1(c2ccc(-c3nc4ccn5c(=O)[nH]nc5c4cc3-c3ccccc3)cc2)CCC1` [MK-2206], in the data set with Akt1, Akt2, Akt3, the “higher affinity for Akt1 than Akt3” value is about 100 fold and the “preference of Akt2 over Akt3 for binding” value was “around 10 fold”. Besides, in data set [2], the “Fold increase in resistance = EC50(MK-res)/EC50(wt)” value worked out at 5 fold. Moreover, the “regrowth after compound withdrawal” value with MDA-MB-468 cells [3] is “statistically significant regrowth was observed”. In addition, the “Akt3(T305)-phosphorylation” value in data set [4] is listed as “fully suppressed”. The “Akt3(C119S) activity after 24 h withdrawal in drug-free media” value on Halo-Akt3(C119S) is “recovery to normal activity levels”. For the same compound, the “ratiometric-FRET signal (Akt activity) under treatment” value on Halo-Akt3(wt) (24 h, vs DMSO) was “suppressed the ratiometric-FRET signal”. Further, the “Akt3(wt) activity after 24 h withdrawal in drug-free media” value at Halo-Akt3(wt) (48 h, then withdrawal) is listed as “kinase activity was restored”. The tumor-growth suppression overall in the data set on MDA-MB-468 xenografts (vs DMSO) is 14%. Further, in the data set on MDA-MB-468 xenografts (DMSO 0.0638 ± 0.0032), the “slope (m) of fold change in tumor size vs day, linear regression” value is given as 0.0547 ± 0.0018. For the same compound, the blood glucose levels entry in the data set with MDA-MB-468 xenografts (Day 21, 4 days after termination of dosing) is recorded as “elevated relative to MK-FNE-treated mice”.
